ChEMBL document CHEMBL3112518, “Design, synthesis and anticancer activity evaluation of novel C14 heterocycle substituted epi-triptolide” (Eur J Med Chem, 2014)

System: SK-OV-3
Test: Cytotoxicity against human SKOV3 cells after 72 hrs by sulforhodamine B assay
Assay type: functional, cell-based
Details: SK-OV-3, 72 h
In short: (§1)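 Cells in 96-well plates were exposed in triplicate to a concentration gradient of each agent at 37 °C for 72 h, and growth was then measured by sulforhodamine B staining. IC50 is the concentration giving 50% growth inhibition relative to untreated control cells, calculated by the logit method.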

SMILES | IC50 [nM]
CC(C)[C@]12O[C@H]1[C@@H]1O[C@]13[C@]1(O[C@H]1C[C@H]1C4=C(CC[C@@]13C)C(=O)OC4)[C@]21CN(c2ccc3c(cnn3CCN3CCOCC3)c2)CO1 | 152
CC(C)[C@]12O[C@H]1[C@@H]1O[C@]13[C@]1(O[C@H]1C[C@H]1C4=C(CC[C@@]13C)C(=O)OC4)[C@]2(O)Cn1cc(C2CC2)nn1 | > 10000
COC(=O)c1cn(C[C@@]2(O)[C@]34O[C@H]3C[C@H]3C5=C(CC[C@]3(C)[C@@]43O[C@H]3[C@@H]3O[C@@]32C(C)C)C(=O)OC5)nn1 | > 10000
CC(C)[C@]12O[C@H]1[C@@H]1O[C@]13[C@]1(O[C@H]1C[C@H]1C4=C(CC[C@@]13C)C(=O)OC4)[C@]2(O)Cn1cc(-c2ccccc2)nn1 | > 10000
CC(C)[C@]12O[C@H]1[C@@H]1O[C@]13[C@]1(O[C@H]1C[C@H]1C4=C(CC[C@@]13C)C(=O)OC4)[C@]2(O)CNc1cccnc1 | 745
CC(C)[C@]12O[C@H]1[C@@H]1O[C@]13[C@]1(O[C@H]1C[C@H]1C4=C(CC[C@@]13C)C(=O)OC4)[C@]2(O)CNc1cccc2[nH]ccc12 | 53.8
CC(C)[C@]12O[C@H]1[C@@H]1O[C@]13[C@]1(O[C@H]1C[C@H]1C4=C(CC[C@@]13C)C(=O)OC4)[C@]2(O)CNc1ccc2[nH]ncc2c1 | 17.4
CC(C)[C@]12O[C@H]1[C@@H]1O[C@]13[C@]1(O[C@H]1C[C@H]1C4=C(CC[C@@]13C)C(=O)OC4)[C@]2(O)CNc1ccc2cn[nH]c2c1 | 49
CC(C)[C@]12O[C@H]1[C@@H]1O[C@]13[C@]1(O[C@H]1C[C@H]1C4=C(CC[C@@]13C)C(=O)OC4)[C@]2(O)CNc1ccc2c(cnn2C)c1 | 15
CC(C)[C@]12O[C@H]1[C@@H]1O[C@]13[C@]1(O[C@H]1C[C@H]1C4=C(CC[C@@]13C)C(=O)OC4)[C@]2(O)CNc1ccc2nn(C)cc2c1 | 22.3
COC(=O)n1ncc2cc(NC[C@@]3(O)[C@]45O[C@H]4C[C@H]4C6=C(CC[C@]4(C)[C@@]54O[C@H]4[C@@H]4O[C@@]43C(C)C)C(=O)OC6)ccc21 | 102
COC(=O)c1n[nH]c2ccc(NC[C@@]3(O)[C@]45O[C@H]4C[C@H]4C6=C(CC[C@]4(C)[C@@]54O[C@H]4[C@@H]4O[C@@]43C(C)C)C(=O)OC6)cc12 | 35.8
CC(C)[C@]12O[C@H]1[C@@H]1O[C@]13[C@]1(O[C@H]1C[C@H]1C4=C(CC[C@@]13C)C(=O)OC4)[C@]2(O)CNc1ccc2c(cnn2CCN2CCOCC2)c1 | 36.4
CC(C)[C@]12O[C@H]1[C@@H]1O[C@]13[C@]1(O[C@H]1C[C@H]1C4=C(CC[C@@]13C)C(=O)OC4)[C@]2(O)CNc1ccc2nn(CCN3CCOCC3)cc2c1 | 77
CC(C)[C@]12O[C@H]1[C@@H]1O[C@]13[C@]1(O[C@H]1C[C@H]1C4=C(CC[C@@]13C)C(=O)OC4)[C@]2(O)CNc1ccc2nn(CCN3CCCCC3)cc2c1 | 99
CC(C)[C@]12O[C@H]1[C@@H]1O[C@]13[C@]1(O[C@H]1C[C@H]1C4=C(CC[C@@]13C)C(=O)OC4)[C@]2(O)CNc1ccc2c(c1)CC(=O)N2 | 38.4
CC(C)[C@]12O[C@H]1[C@@H]1O[C@]13[C@]1(O[C@H]1C[C@H]1C4=C(CC[C@@]13C)C(=O)OC4)[C@]2(O)CNc1ccc2c(c1)C(C)(C)C(=O)N2C | 11.7
CC(C)[C@]12O[C@H]1[C@@H]1O[C@]13[C@]1(O[C@H]1C[C@H]1C4=C(CC[C@@]13C)C(=O)OC4)[C@]2(O)CNc1ccc2ncccc2c1 | 85
CC(C)[C@]12O[C@H]1[C@@H]1O[C@]13[C@]1(O[C@H]1C[C@H]1C4=C(CC[C@@]13C)C(=O)OC4)[C@]2(O)CNc1ccc2nccnc2c1 | 369
CC(C)[C@]12O[C@H]1[C@@H]1O[C@]13[C@]1(O[C@H]1C[C@H]1C4=C(CC[C@@]13C)C(=O)OC4)[C@]2(O)CNc1ccc2ncncc2c1 | 274
CC(C)[C@]12O[C@H]1[C@@H]1O[C@]13[C@]1(O[C@H]1C[C@H]1C4=C(CC[C@@]13C)C(=O)OC4)[C@]2(O)CNc1ccc2oc(=O)ccc2c1 | 87.2
CC(C)[C@]12O[C@H]1[C@@H]1O[C@]13[C@]1(O[C@H]1C[C@H]1C4=C(CC[C@@]13C)C(=O)OC4)[C@]2(O)CNc1ccc2occc(=O)c2c1 | 368
CC(C)[C@]12O[C@H]1[C@@H]1O[C@]13[C@]1(O[C@H]1C[C@H]1C4=C(CC[C@@]13C)C(=O)OC4)[C@]2(O)CNc1ccc2c(c1)C(=O)CCO2 | 32.1
CC(C)[C@]12O[C@H]1[C@@H]1O[C@]13[C@]1(O[C@H]1C[C@H]1C4=C(CC[C@@]13C)C(=O)OC4)[C@]2(O)CNc1ccc2c(c1)CC(=O)O2 | 12.5
CC(C)[C@]12O[C@H]1[C@@H]1O[C@]13[C@]1(O[C@H]1C[C@H]1C4=C(CC[C@@]13C)C(=O)OC4)[C@]21CN(c2ccc3c(cnn3C)c2)CO1 | 79.7

System: PC-3
Test: Cytotoxicity against human PC3 cells after 72 hrs by sulforhodamine B assay
Assay type: functional, cell-based
Details: PC-3, 72 h
In short: as §1

SMILES | IC50 [nM]
CC(C)[C@]12O[C@H]1[C@@H]1O[C@]13[C@]1(O[C@H]1C[C@H]1C4=C(CC[C@@]13C)C(=O)OC4)[C@]21CN(c2ccc3c(cnn3CCN3CCOCC3)c2)CO1 | 253
CC(C)[C@]12O[C@H]1[C@@H]1O[C@]13[C@]1(O[C@H]1C[C@H]1C4=C(CC[C@@]13C)C(=O)OC4)[C@]2(O)Cn1cc(C2CC2)nn1 | > 10000
COC(=O)c1cn(C[C@@]2(O)[C@]34O[C@H]3C[C@H]3C5=C(CC[C@]3(C)[C@@]43O[C@H]3[C@@H]3O[C@@]32C(C)C)C(=O)OC5)nn1 | > 10000
CC(C)[C@]12O[C@H]1[C@@H]1O[C@]13[C@]1(O[C@H]1C[C@H]1C4=C(CC[C@@]13C)C(=O)OC4)[C@]2(O)Cn1cc(-c2ccccc2)nn1 | > 10000
CC(C)[C@]12O[C@H]1[C@@H]1O[C@]13[C@]1(O[C@H]1C[C@H]1C4=C(CC[C@@]13C)C(=O)OC4)[C@]2(O)CNc1cccnc1 | 2810
CC(C)[C@]12O[C@H]1[C@@H]1O[C@]13[C@]1(O[C@H]1C[C@H]1C4=C(CC[C@@]13C)C(=O)OC4)[C@]2(O)CNc1cccc2[nH]ccc12 | 97.8
CC(C)[C@]12O[C@H]1[C@@H]1O[C@]13[C@]1(O[C@H]1C[C@H]1C4=C(CC[C@@]13C)C(=O)OC4)[C@]2(O)CNc1ccc2[nH]ncc2c1 | 25.3
CC(C)[C@]12O[C@H]1[C@@H]1O[C@]13[C@]1(O[C@H]1C[C@H]1C4=C(CC[C@@]13C)C(=O)OC4)[C@]2(O)CNc1ccc2cn[nH]c2c1 | 188
CC(C)[C@]12O[C@H]1[C@@H]1O[C@]13[C@]1(O[C@H]1C[C@H]1C4=C(CC[C@@]13C)C(=O)OC4)[C@]2(O)CNc1ccc2c(cnn2C)c1 | 132
CC(C)[C@]12O[C@H]1[C@@H]1O[C@]13[C@]1(O[C@H]1C[C@H]1C4=C(CC[C@@]13C)C(=O)OC4)[C@]2(O)CNc1ccc2nn(C)cc2c1 | 97
COC(=O)n1ncc2cc(NC[C@@]3(O)[C@]45O[C@H]4C[C@H]4C6=C(CC[C@]4(C)[C@@]54O[C@H]4[C@@H]4O[C@@]43C(C)C)C(=O)OC6)ccc21 | 188
COC(=O)c1n[nH]c2ccc(NC[C@@]3(O)[C@]45O[C@H]4C[C@H]4C6=C(CC[C@]4(C)[C@@]54O[C@H]4[C@@H]4O[C@@]43C(C)C)C(=O)OC6)cc12 | 264
CC(C)[C@]12O[C@H]1[C@@H]1O[C@]13[C@]1(O[C@H]1C[C@H]1C4=C(CC[C@@]13C)C(=O)OC4)[C@]2(O)CNc1ccc2c(cnn2CCN2CCOCC2)c1 | 36.6
CC(C)[C@]12O[C@H]1[C@@H]1O[C@]13[C@]1(O[C@H]1C[C@H]1C4=C(CC[C@@]13C)C(=O)OC4)[C@]2(O)CNc1ccc2nn(CCN3CCOCC3)cc2c1 | 40.8
CC(C)[C@]12O[C@H]1[C@@H]1O[C@]13[C@]1(O[C@H]1C[C@H]1C4=C(CC[C@@]13C)C(=O)OC4)[C@]2(O)CNc1ccc2nn(CCN3CCCCC3)cc2c1 | 66.1
CC(C)[C@]12O[C@H]1[C@@H]1O[C@]13[C@]1(O[C@H]1C[C@H]1C4=C(CC[C@@]13C)C(=O)OC4)[C@]2(O)CNc1ccc2c(c1)CC(=O)N2 | 54.1
CC(C)[C@]12O[C@H]1[C@@H]1O[C@]13[C@]1(O[C@H]1C[C@H]1C4=C(CC[C@@]13C)C(=O)OC4)[C@]2(O)CNc1ccc2c(c1)C(C)(C)C(=O)N2C | 84.9
CC(C)[C@]12O[C@H]1[C@@H]1O[C@]13[C@]1(O[C@H]1C[C@H]1C4=C(CC[C@@]13C)C(=O)OC4)[C@]2(O)CNc1ccc2ncccc2c1 | 452
CC(C)[C@]12O[C@H]1[C@@H]1O[C@]13[C@]1(O[C@H]1C[C@H]1C4=C(CC[C@@]13C)C(=O)OC4)[C@]2(O)CNc1ccc2nccnc2c1 | 157
CC(C)[C@]12O[C@H]1[C@@H]1O[C@]13[C@]1(O[C@H]1C[C@H]1C4=C(CC[C@@]13C)C(=O)OC4)[C@]2(O)CNc1ccc2ncncc2c1 | 781
CC(C)[C@]12O[C@H]1[C@@H]1O[C@]13[C@]1(O[C@H]1C[C@H]1C4=C(CC[C@@]13C)C(=O)OC4)[C@]2(O)CNc1ccc2oc(=O)ccc2c1 | 353
CC(C)[C@]12O[C@H]1[C@@H]1O[C@]13[C@]1(O[C@H]1C[C@H]1C4=C(CC[C@@]13C)C(=O)OC4)[C@]2(O)CNc1ccc2occc(=O)c2c1 | 341
CC(C)[C@]12O[C@H]1[C@@H]1O[C@]13[C@]1(O[C@H]1C[C@H]1C4=C(CC[C@@]13C)C(=O)OC4)[C@]2(O)CNc1ccc2c(c1)C(=O)CCO2 | 172
CC(C)[C@]12O[C@H]1[C@@H]1O[C@]13[C@]1(O[C@H]1C[C@H]1C4=C(CC[C@@]13C)C(=O)OC4)[C@]2(O)CNc1ccc2c(c1)CC(=O)O2 | 67.9
CC(C)[C@]12O[C@H]1[C@@H]1O[C@]13[C@]1(O[C@H]1C[C@H]1C4=C(CC[C@@]13C)C(=O)OC4)[C@]21CN(c2ccc3c(cnn3C)c2)CO1 | 365
CC(C)[C@]12O[C@H]1[C@@H]1O[C@]13[C@]1(O[C@H]1C[C@H]1C4=C(CC[C@@]13C)C(=O)OC4)[C@H]2O [EPITRIPTOIIDE] | 1320
